Experiment [1] has as its system BEND3. Briefly: Inhibition of GLUT in mouse BEND3 cells assessed as decrease in cell proliferation at 20 micromol/L. It is filed as cell-based. To be noted: dose 20.0 µmol/L.
In experiment [2] the test system is BEND3. The experiment is described as follows: Inhibition of GLUT in mouse BEND3 cells assessed as decrease of [14C]-3-O-methylglucose transport at 20 micromol/L after 2 hrs by glucose transport assay. Format: cell-based. To be noted: dose 20.0 µmol/L. Summed up:
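bEND3 cells were treated with inhibitor or DMSO vehicle for 24 hrs, then held in serum-free DMEM for 2 hrs at 37°C with inhibitor or vehicle and washed. Uptake ran 30 min in DPBS with 20 mM 3-O-methylglucose plus 1 µCi/ml 14C-3MG, still with inhibitor. It was stopped with ice-cold 50 mM glucose in PBS, cells lysed in 0.1 N NaOH, and counted by LSC; triplicate.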

For experiment [3], the system named is BEND3. The experiment is described as follows: Inhibition of GLUT in mouse BEND3 cells assessed as decrease in cell migration at 20 micromol/L. It is filed as cell-based. To be noted: dose 20.0 µmol/L.
For experiment [4], the target named is T1, Solute carrier family 2, facilitated glucose transporter member 1 (Mus musculus) (UniProt P17809).
T1 sequence (whole entry): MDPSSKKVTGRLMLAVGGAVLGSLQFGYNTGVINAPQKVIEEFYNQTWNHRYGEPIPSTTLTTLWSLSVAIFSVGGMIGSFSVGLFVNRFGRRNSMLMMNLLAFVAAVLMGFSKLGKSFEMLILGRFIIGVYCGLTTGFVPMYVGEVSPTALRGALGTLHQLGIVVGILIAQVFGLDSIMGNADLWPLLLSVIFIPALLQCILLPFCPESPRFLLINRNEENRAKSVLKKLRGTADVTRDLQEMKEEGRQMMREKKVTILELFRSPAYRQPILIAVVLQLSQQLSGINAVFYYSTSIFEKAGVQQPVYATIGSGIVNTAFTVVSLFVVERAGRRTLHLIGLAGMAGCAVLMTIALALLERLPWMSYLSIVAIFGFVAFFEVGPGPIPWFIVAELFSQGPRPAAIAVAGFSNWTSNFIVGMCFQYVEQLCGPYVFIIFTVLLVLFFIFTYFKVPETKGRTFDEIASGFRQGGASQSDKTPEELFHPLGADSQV
Briefly: Inhibition of GLUT1 in mouse primary endothelial cells assessed as decrease in glycolysis. It is filed as cell-based. To be noted: Endothelial cell. The procedure, abridged:
(§1)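 Glycolytic flux read as 3H2O release: cells kept 2 hrs in culture medium containing D-[5-3H]-glucose at 0.4 µCi/ml final. Supernatant sealed in glass vials, 3H2O captured over 48 h at 37°C on water-soaked paper in hanging wells, then counted by scintillation. Inhibitor exposure 24 hrs from the day after seeding.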

Experiment [5] addresses T2, Solute carrier family 2, facilitated glucose transporter member 1 (Homo sapiens) (UniProt P11166).
T2 sequence (whole entry): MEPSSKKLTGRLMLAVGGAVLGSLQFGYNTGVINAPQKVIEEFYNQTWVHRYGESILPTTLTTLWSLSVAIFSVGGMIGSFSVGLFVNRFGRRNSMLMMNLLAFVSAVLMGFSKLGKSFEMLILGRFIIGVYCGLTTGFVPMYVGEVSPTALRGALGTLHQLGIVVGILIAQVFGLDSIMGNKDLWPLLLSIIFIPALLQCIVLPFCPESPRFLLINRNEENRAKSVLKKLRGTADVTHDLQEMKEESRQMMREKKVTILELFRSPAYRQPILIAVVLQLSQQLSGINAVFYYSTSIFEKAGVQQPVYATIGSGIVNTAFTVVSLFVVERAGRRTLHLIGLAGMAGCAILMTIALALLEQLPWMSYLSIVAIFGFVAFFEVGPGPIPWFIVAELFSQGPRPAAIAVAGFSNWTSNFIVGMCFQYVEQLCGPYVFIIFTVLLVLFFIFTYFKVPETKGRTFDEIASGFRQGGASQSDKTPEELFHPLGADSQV
Briefly: Inhibition of GLUT1 in human brain microvascular endothelial cells assessed as decrease in glycolysis at 20 nmol/L. To be noted: Endothelial cell. Summed up: as §1

The target of experiment [6] is T2, Solute carrier family 2, facilitated glucose transporter member 1 (Homo sapiens). The experiment is described as follows: Inhibition of GLUT1 in human retinal microvascular endothelial cells assessed as decrease in glycolysis at 20 nmol/L. Format: cell-based. To be noted: Endothelial cell, time 2.0 hrs. The procedure, abridged: as §1
In experiment [7] the target is T1, Solute carrier family 2, facilitated glucose transporter member 1 (Mus musculus). Briefly: Inhibition of GLUT1 in mouse BEND3 cells assessed as decrease in cell proliferation at 20 nmol/L. Format: cell-based. Summed up: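 Proliferation measured after 24 hrs of inhibitor as [6-3H]-thymidine incorporation: 2 hrs with 1 µCi/ml final in culture medium, ethanol fixation 15 min at 4°C, 10% TCA precipitation, 0.1 N NaOH lysis, and scintillation counting.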

Experiment [8] has the same target. The experiment is described as follows: Inhibition of GLUT1 in mouse BEND3 cells assessed as slight decrease in cell migration at 20 nmol/L by scratch wound assay. It is filed as cell-based. The procedure, abridged:
(§2)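 Confluent monolayers, pre-treated 24 hrs with inhibitor or 1 µg/ml mitomycin C where indicated, scratched with a pipette tip and imaged (T0). Then incubated in EGM2 and fixed with 4% PFA when control closure was near complete. Gap areas measured; closure % = (1 − Tx gap/T0 gap) × 100.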

The target in experiment [9] is T2, Solute carrier family 2, facilitated glucose transporter member 1 (Homo sapiens). The experiment is described as follows: Inhibition of GLUT1 in HUVEC assessed as sprouting angiogenesis at 40 nmol/L in presence of mitomycin C. It is filed as cell-based. The procedure, abridged: (§3)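 Spheroids of 1000 ECs per 25 µl hanging drop formed overnight in 20% methylcellulose/EGM2, then embedded in 5 mg/ml fibrinogen gel in EGM2 with or without inhibitor and/or 1 µg/ml mitomycin C. Same medium overlaid on gel. Fixed with 4% PFA after 24 hrs and photographed.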

Experiment [10] concerns the target T1, Solute carrier family 2, facilitated glucose transporter member 1 (Mus musculus). The experiment is described as follows: Inhibition of GLUT1 in mouse primary endothelial cells assessed as decrease in glucose transport. It is filed as cell-based. To be noted: Endothelial cell.
The target in experiment [11] is T2, Solute carrier family 2, facilitated glucose transporter member 1 (Homo sapiens). The experiment is described as follows: Inhibition of GLUT1 in human brain microvascular endothelial cells assessed as decrease in sprouting angiogenesis. To be noted: Endothelial cell, dose 20.0 nmol/L. Summed up:
as §3

Experiment [12] deals with T1, Solute carrier family 2, facilitated glucose transporter member 1 (Mus musculus). The experiment is described as follows: Inhibition of GLUT1 in mouse BEND3 cells assessed as reduced phosphorylation of RPS6 at 20 nmol/L by Western blot analysis. Format: cell-based. Background: In western blotting, separated proteins are transferred to a membrane and probed.
The target is the same in experiment [13]. Briefly: Inhibition of GLUT1 in mouse BEND3 cells assessed as decrease in glycolysis at 20 nmol/L relative to cytochalasin B. It is filed as cell-based. To be noted: time 2.0 hrs. The procedure, abridged:
as §1

The target of experiment [14] is T2, Solute carrier family 2, facilitated glucose transporter member 1 (Homo sapiens). Briefly: Inhibition of GLUT1 in HUVEC assessed as decrease in sprouting angiogenesis at 40 nmol/L. Format: cell-based. The procedure, abridged:
as §3

Experiment [15] has the same target. The experiment is described as follows: Inhibition of GLUT1 in HUVEC assessed as decrease in glucose transport. Format: cell-based. Summed up:
(§4)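 Cells pre-held 2 hrs at 37°C in serum-free DMEM with inhibitor or DMSO vehicle, DPBS-washed, then given 20 mM 3-O-methylglucose carrying 1 µCi/ml [14C]-3MG in DPBS plus inhibitor for 30 min uptake. Stopped and washed with ice-cold 50 mM glucose in PBS, lysed in 0.1 N NaOH, counted by liquid scintillation. Triplicate measurements.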

The target in experiment [16] is T1, Solute carrier family 2, facilitated glucose transporter member 1 (Mus musculus). The experiment is described as follows: Inhibition of GLUT1 in mouse BEND3 cells assessed as decrease in [14C]-3-O-methylglucose transport after 2 hrs by glucose transport assay. It is filed as cell-based. The procedure, abridged:
as §4

Experiment [17] has as its target T2, Solute carrier family 2, facilitated glucose transporter member 1 (Homo sapiens). Briefly: Inhibition of GLUT1 in human retinal microvascular endothelial cells assessed as decrease in sprouting angiogenesis. It is filed as cell-based. To be noted: Endothelial cell. Summed up: as §3
The target of experiment [18] is T1, Solute carrier family 2, facilitated glucose transporter member 1 (Mus musculus). Briefly: Inhibition of GLUT1 in mouse BEND3 cells assessed as reduced phosphorylation of mTORC1 at 20 nmol/L by Western blot analysis. Format: cell-based.
The target is the same in experiment [19]. The experiment is described as follows: Inhibition of GLUT1 in mouse BEND3 cells assessed as cell migration at 20 nmol/L by scratch wound assay in presence of mitomycin C. Format: cell-based. The procedure, abridged:
as §2

The target is the same in experiment [20]. Briefly: Inhibition of GLUT1 in mouse BEND3 cells assessed as increase in AMP/ATP ratio at 20 nmol/L. It is filed as cell-based.
The target is the same in experiment [21]. Briefly: Inhibition of GLUT1 in mouse BEND3 cells assessed as activation of AMPK at 20 nmol/L by Western blot analysis. It is filed as cell-based. The procedure, abridged:
(§5)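 bEND3 lysed in Laemmli buffer, denatured 5 min at 95°C, and 15 µg protein run on 4-20% gels and transferred to PVDF. Probed overnight in 5% milk/TBST with antibodies to phospho-AMPKα (Thr172), AMPKα, p53 and p21, with β-actin.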

Experiment [22] has the same target. The experiment is described as follows: Inhibition of GLUT1 in mouse BEND3 cells assessed as reduction in glycolytic metabolite at 20 nmol/L. It is filed as cell-based.
Experiment [23] has the same target. Briefly: Inhibition of GLUT1 in mouse BEND3 cells assessed as complete inhibition of [14C]-3-O-methylglucose transport at 20 nmol/L after 2 hrs by glucose transport assay. It is filed as cell-based. The procedure, abridged:
as §4

Experiment [24] shares this target. Briefly: Inhibition of GLUT1 in mouse BEND3 cells assessed as increase in p53/p21 ratio at 20 nmol/L by Western blot analysis. Format: cell-based. The procedure, abridged: as §5
For experiment [25] the target is unchanged. Briefly: Inhibition of GLUT1 in mouse BEND3 cells assessed as reduced phosphorylation of S6K1 at 20 nmol/L by Western blot analysis. Format: cell-based.
Experiment [26] addresses T2, Solute carrier family 2, facilitated glucose transporter member 1 (Homo sapiens). Briefly: Inhibition of GLUT1 in HUVEC assessed as decrease in glycolysis. Format: cell-based. Summed up:
as §1

This note sets out measurements from ChEMBL document CHEMBL5712091, “Role of the GLUT1 Glucose Transporter in Postnatal CNS Angiogenesis and Blood-Brain Barrier Integrity” (Circ Res, 2020).

Molecules are shown by their SMILES. Calls of active or inactive are those of the source. The calls are words filed in the database; no cut-off is given here.

Usually inhibition stands for the change of the read-out against control, counted positive when it falls.

On to `C=C1[C@@H](C)[C@H]2[C@H](Cc3ccccc3)NC(=O)[C@]23OC(=O)/C=C/[C@H](O)CCC[C@@H](C)C/C=C/[C@H]3[C@@H]1O`, for which the inhibition entry in the experiment on BEND3 [1], with BEND3 [2] and in the experiment with BEND3 [3] was “Active” each time.

For `Cc1c(NC(=O)c2cc(C(N)=O)nc3cc(F)ccc23)c(C(F)(F)F)nn1Cc1ccc(C#N)cc1`, the inhibition entry in [4], in experiment [5], in [6], in [8], in experiment [10] and in experiment [11] was “Active” throughout. Also, the inhibition entry in experiment [12], in [13], in [14], in experiment [15], in experiment [16] and in experiment [17] was “Active” each time. The inhibition result in experiment [18], in experiment [20], in [21], in experiment [22], in [23] and in experiment [24] was “Active” throughout. Also, the inhibition entry in experiment [25] and in experiment [26] was “Active” throughout. For the same compound, the inhibition in experiment [7] came to 40%. For the same compound, the inhibition result in experiment [9] and in experiment [19] was “inactive” in each case.
